Experimental data as given in ChEMBL document CHEMBL1132545, “Synthesis and structure-activity relationships of new 1, 3-disubstituted cyclohexanes as structurally rigid leukotriene B(4) receptor antagonists” (J Med Chem, 1999).

What was measured:
[1] = molecular target: Leukotriene B4 receptor (Homo sapiens, UniProt Q9NPC1+Q15722); assay: Inhibition of binding of [3H]LTB4 (1 nM) to intact human polymorphonuclear leukocytes (PMNs)
Summary of the method: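 Intact donor PMNs (10^6 cells) in Ca2+/Mg2+-free HBSS with 5 mM HEPES, incubated 20 min at 4 °C with 1 nM [3H]LTB4 (7.4 TBq/mmol), with or without competitors at various concentrations. Bound label measured by filtration. […] Screening at 10 μM.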

[2] = (§1) Inhibition of LTB4 induced chemotaxis of isolated human PMNs; type: functional
Summary of the method: (§2)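 Human PMNs from healthy donors' heparinized blood, isolated by dextran sedimentation, Ficoll and hypotonic lysis. Cells labeled with 51Cr (1 μCi/10^6 cells, 1 h, 37 °C), resuspended at 10^7 cells/mL in Hank's buffer with 1% BSA. LTB4 plus competitors in lower Boyden–Keller chamber, two 3 μm cellulose nitrate filters, 150 min at 37 °C, 5% CO2. Lower-filter radioactivity counted, expressed as percent of control. pKB from n experiments.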

[3] = species: Homo sapiens; assay: as §1; type: functional; summary of the method: as §2

Compound	IC50 [1] [µM]	pKB [2]	pKB [3]
O=C([O-])/C=C1/CCC[C@H](/C=C/C(O)CCCCc2ccccc2)C1.[Na+] (stereo in doubt; form 1)	> 10	–	–
O=C([O-])C[C@]1(O)CCC[C@H](CCC(O)CCCCc2ccccc2)C1.[Na+] (some centres undefined)	5.3	–	–
O=C([O-])C[C@]1(O)CCC[C@H](/C=C/C(=O)CCCCc2ccccc2)C1.[Na+]	> 10	–	–
CCCCCCCCC(O)/C=C/[C@H]1CCC[C@](O)(CC(=O)[O-])C1.[Na+] (stereo in doubt; 4c)	4	–	–
CCCCCC(O)/C=C/[C@H]1CCC[C@@](O)(CC(=O)[O-])C1.[Na+] (stereo in doubt; 2b)	8	5.1	–
CN(C)C(=O)C[C@]1(O)CCC[C@H](/C=C/C(F)CCCCc2ccccc2)C1 (stereo in doubt; 16 a)	2	–	–
CCCCCC(O)/C=C/[C@H]1CCC[C@](O)(CC(=O)[O-])C1.[Na+] (stereo in doubt; 2c)	> 10	–	–
O=C([O-])C[C@@]1(O)CCC[C@H](/C=C/C(O)CCCCc2ccccc2)C1.[Na+] (stereo in doubt; 3c)	> 10	–	–
CCCCCCCCC(O)/C=C/[C@H]1CCC[C@@](O)(CC(=O)[O-])C1.[Na+] (stereo in doubt; 4a)	> 10	–	–
O=C([O-])C[C@]1(O)CCC[C@H](/C=C/C(O)CCCCc2ccccc2)C1.[Na+] (stereo in doubt; 3a)	> 10	–	–
CCCCCCCCC(O)/C=C/[C@H]1CCC[C@](O)(CC(=O)[O-])C1.[Na+] (stereo in doubt; 4d)	2.5	–	–
CCCCCC(O)/C=C/[C@H]1CCC[C@@](O)(CC(=O)[O-])C1.[Na+] (stereo in doubt; 2a)	> 10	–	–
CN(C)C(=O)C[C@]1(O)CCC[C@H](/C=C/[C@H](O)CCCCc2ccccc2)C1	> 10	–	–
CN(C)OC(=O)/C=C1/CCC[C@@H](/C=C/C(O)CCCCc2ccccc2)C1 (some centres undefined)	1	–	–
CN(C)OC(=O)/C=C1/CCC[C@H](/C=C/C(O)CCCCc2ccccc2)C1 (some centres undefined)	7	–	–
O=C([O-])C[C@@]1(O)CCC[C@H](/C=C/C(O)CCCCc2ccccc2)C1.[Na+] (stereo in doubt; 3d)	1.5	6.31	–

Compound	IC50 [1] [µM]	pKB [2]	pKB [3]
CN(C)C(=O)C[C@]1(O)CCC[C@H](/C=C/C(F)CCCCc2ccccc2)C1 (stereo in doubt; 16b)	6.5	–	–
CN(C)C(=O)C[C@]1(O)CCC[C@H](/C=C/[C@@H](O)CCCCc2ccccc2)C1	0.04	7.5	–
O=C([O-])/C=C1\CCC[C@H](/C=C\C(O)CCCCc2ccccc2)C1.[Na+] (some centres undefined)	1.3	–	–
O=C([O-])C[C@@H]1CCC[C@H](CCC(O)CCCCc2ccccc2)C1.[Na+] (some centres undefined)	2.6	–	–
CN(C)C(=O)C[C@]1(O)CCC[C@H](/C=C/C(C)(O)CCCCc2ccccc2)C1 (stereo in doubt; 15b)	7	–	–
CN(C)OC(=O)C[C@]1(O)CCC[C@H](/C=C/C(O)CCCCc2ccccc2)C1 (some centres undefined)	> 10	–	–
CN(C)C(=O)C[C@]1(O)CCC[C@H](/C=C/C(C)(O)CCCCc2ccccc2)C1 (stereo in doubt; form 1)	4.5	–	–
CN(C)C(=O)C[C@]1(O)CCC[C@H](/C=C/C(C)(O)CCCCc2ccccc2)C1 (stereo in doubt; form 2)	> 10	–	–
O=C([O-])C[C@]1(O)CCC[C@H](/C=C/C(O)(CCCCc2ccccc2)CC(=O)O)C1.[Na+] (some centres undefined)	> 10	–	–
CCCCCC(O)/C=C/[C@H]1CCC[C@](O)(CC(=O)[O-])C1.[Na+] (stereo in doubt; 2d)	10	–	5.25
CC(=O)OC(/C=C/[C@H]1CCC/C(=C/C(=O)N(C)C)C1)CCCCc1ccccc1 (some centres undefined)	> 10	–	–
CCCCCCCCC(O)/C=C/[C@H]1CCC[C@@](O)(CC(=O)[O-])C1.[Na+] (stereo in doubt; 4b)	0.9	–	6.42
CN(C)OC(=O)C[C@@]1(O)CCC[C@H](/C=C/C(O)CCCCc2ccccc2)C1 (some centres undefined)	0.08	6.91	–
O=C([O-])/C=C1/CCC[C@H](/C=C/C(O)CCCCc2ccccc2)C1.[Na+] (stereo in doubt; form 2)	0.5	–	–
O=C([O-])C[C@]1(O)CCC[C@H](/C=C/C(O)CCCCc2ccccc2)C1.[Na+] (stereo in doubt; 3b)	0.8	6.57	–
O=C([O-])/C=C1/CCC[C@H](/C=C/C(O)CCCCc2ccccc2)C1.[Na+] (stereo in doubt; 10a)	> 10	–	–
